Source: PubChem BioAssay (several laboratories)
Most compounds without a hit are left out; they make up all but 1.8% or so of the library.
ARNT-TACC3 inh = disrupts binding between human ARNT and TACC3. Q9Y6A5. AlphaScreen His-ARNT PAS-B/GST-TACC3 binding, luminescence; TACC3 fragment carries E629A point mutation. inhibition, % at 9.99 µM. hit rate 0.66% among 390,000;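 active = mean inhibition of replicates at least 50% and at least half of replicates each reaching 50%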
mABHD4 FP = inhibits mouse alpha/beta hydrolase domain 4 | Q8VD66 | purified mABHD4, FP-Rh probe fluorescence polarization | inhibition, % at 8.92 µM | hit rate 0.54% among 370,000 | AID 720543;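 active = inhibition exceeding the mean over every tested compound plus 3 SD, cut at about 30% in these data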
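Assay system: wild-type mouse ABHD4 protein; compound: single nominal dose of 8.92 µM, 0.89% DMSO final; schedule: 45 min + 60 min at 25 °C; measured by: FP readout, ex 525 nm / em 598 nm; evaluation: % inhibition of FP-Rh probe binding versus controls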
TCR-CD3 inh = human TCR-CD3 binding inhibition | TAMRA-labeled TCR probe fluorescence, biochemical | hit rate 0.37% among 360,000 | AID 651800 | inhibition, % at 9.4 µM; in the data active = inhibition above about 19%;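 note: recombinant mutant TCR 2C K166C tagged with TAMRA read by polarization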
HTRA1 inh = inhibitors of human serine peptidase HTRA1; Q92743; recombinant HTRA1, FP-rhodamine activity-based probe, fluorescence polarization; inhibition, % at 5.96 µM; hit rate 0.5% among 340,000; in the data active = inhibition above about 36%
Target sequence (Q92743 whole entry, looked up): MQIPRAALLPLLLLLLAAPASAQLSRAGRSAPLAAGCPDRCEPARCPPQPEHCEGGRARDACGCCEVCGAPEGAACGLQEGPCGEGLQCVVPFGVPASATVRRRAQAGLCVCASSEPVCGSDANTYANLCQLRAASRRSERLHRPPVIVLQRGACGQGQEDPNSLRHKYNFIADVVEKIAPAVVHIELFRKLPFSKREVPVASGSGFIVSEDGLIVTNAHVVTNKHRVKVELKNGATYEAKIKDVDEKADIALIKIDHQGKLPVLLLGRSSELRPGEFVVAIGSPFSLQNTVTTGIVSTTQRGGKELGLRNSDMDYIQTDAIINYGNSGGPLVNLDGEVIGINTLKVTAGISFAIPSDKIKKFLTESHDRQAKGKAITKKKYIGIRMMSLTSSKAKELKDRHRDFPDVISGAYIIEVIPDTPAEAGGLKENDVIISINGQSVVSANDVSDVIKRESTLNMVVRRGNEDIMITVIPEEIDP
SIAE primary = human SIAE inhibition, primary screen; Q9HAT2; hit rate 0.69% among 370,000; AID 1053197; inhibition, % at 9.66 µM; SIAE FP-Rh probe binding, fluorescence polarization;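 active = inhibition above a cutoff: mean of compounds within the control limits plus 3 SD of those, cut at about 17% in these data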
SIAE inh conf = confirmation of human SIAE inhibitors; inhibition, % at 9.66 µM; hit rate 13% among 2,300; AID 1117263; SIAE FP-Rh activity-based probe, fluorescence polarization; shares compounds with SIAE primary;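 active = mean inhibition of the replicates above the hit cutoff set in the primary screen, cut at about 17% in these data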;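 note: inhibitors lower polarization as more probe stays unbound to SIAE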
Each line names hits and unclear results; the compound was inactive in the other large screens (follow-up assays come after a bar, where shown); ! = not active in a repeat.

CN(Cc1ccc2c(c1)CCCN2C)C(=O)[C@H]1O[C@@H](n2cnc3c(N)ncnc32)[C@H](O)[C@@H]1O	SIAE primary 59 (no result: ARNT-TACC3 inh, HTRA1 inh) | SIAE inh conf 47
O=C(C[C@H]1CC[C@H]2[C@@H](COC[C@@H](O)CN2Cc2cccc(Cl)c2)O1)NCC1CCCCC1	none (no result: mABHD4 FP, TCR-CD3 inh, HTRA1 inh, SIAE primary)
C[C@@H]1CN([C@H](C)CO)C(=O)c2cc(NC(=O)c3ccncc3)ccc2O[C@@H](C)CCCCO[C@@H]1CN(C)S(=O)(=O)c1ccc(Cl)cc1	none (no result: mABHD4 FP, TCR-CD3 inh, HTRA1 inh, SIAE primary)
Nc1ccn([C@@H]2O[C@H](C(=O)NCc3ccc4c(c3)OCO4)[C@@H](O)[C@H]2O)c(=O)n1	SIAE primary 52 (no result: ARNT-TACC3 inh, HTRA1 inh) | SIAE inh conf 49
CCCCN(C(=O)c1cc(-c2ccco2)nc2ccccc12)c1c(N)n(CCCC)c(=O)[nH]c1=O	none
COc1ccc2[nH]c(O)c(NC(C)=O)c2c1	none
Cc1ccccc1-c1ccc([C@@H]2[C@H](CO)N3CCCCN(C(=O)c4cccnc4)C[C@@H]23)cc1	none (no result: mABHD4 FP, TCR-CD3 inh, HTRA1 inh, SIAE primary)
CN(CCc1ccccn1)C(=O)CC1C(=O)NCCN1Cc1ccc(-c2ccccc2)cc1 (configuration not stated)	none
CCn1c(CCNC(=O)c2ccc(Cl)cc2)n[nH]c1=S	SIAE primary 22 | SIAE inh conf inactive
CCOc1ccccc1C=NNC(=O)c1cccc2ccccc12	none
COCCn1c(N)c(C#N)c2nc3ccccc3nc21	SIAE primary 19 | SIAE inh conf inactive
COCc1cc(C)nc(SCC(=O)Nc2ccc3c(c2)OCO3)c1C#N	SIAE primary 17 | SIAE inh conf inactive
COc1ccc(CCNC(=O)CNCC(c2ccccc2)N(C)C)cc1OC (configuration not stated)	SIAE primary 19 | SIAE inh conf inactive
CC(C)C(=O)Nc1cccc(-c2nc3ccccc3c(=O)o2)c1	none (no result: ARNT-TACC3 inh)
O=C(Cn1cc(CN2C(=O)COC[C@H]2c2ccccc2)nn1)Nc1nccs1	none (no result: mABHD4 FP, TCR-CD3 inh, HTRA1 inh, SIAE primary)
COc1ccc(NC(=O)Nc2ccc3c(c2)[C@@H]2C[C@H](CC(=O)NCC4CC4)O[C@@H](CO)[C@@H]2O3)cc1	none (no result: mABHD4 FP, TCR-CD3 inh, HTRA1 inh, SIAE primary)
O=c1[nH][nH]c(=O)c2cc([N+](=O)[O-])ccc12	SIAE primary 18! (no result: ARNT-TACC3 inh) | SIAE inh conf inactive
COCCNC(=O)c1cccc(OC2CCN(Cc3cccc(C(C)=O)c3)CC2)c1	SIAE primary 26 | SIAE inh conf inactive
Cc1oc2cc([N+](=O)[O-])c(O)c([N+](=O)[O-])c2c1C(=O)c1ccc(Cl)cc1	none
CC1(NC(=O)Nc2cccc3ccccc23)CCS(=O)(=O)C1 (configuration not stated)	SIAE primary 22 | SIAE inh conf inactive
Cc1cc([N+](=O)[O-])nn1Cc1ccc(C(=O)N/N=C/c2ccc(O)cc2O)cc1	SIAE primary 19 | SIAE inh conf inactive
Nc1ncnc2c1ncn2[C@@H]1O[C@H](C(=O)N[C@@H](CCc2ccccc2)C(=O)N2CCN(C(=O)N3CCOCC3)CC2)[C@@H](O)[C@H]1O	SIAE primary 70 (no result: ARNT-TACC3 inh, HTRA1 inh) | SIAE inh conf 73
CC(=O)Nc1ccc2c(c1)C(=O)N(C)[C@H]1CC[C@@H](CC(=O)NCc3ccc4c(c3)OCO4)O[C@@H]1CO2	none (no result: mABHD4 FP, TCR-CD3 inh, HTRA1 inh, SIAE primary)
O=C(CN(Cc1ccc(F)cc1)C(=O)CCC(=O)Nc1ccccn1)NCCc1ccccc1	SIAE primary 21 | SIAE inh conf inactive
COc1ccc(NC(=O)NNC(=O)COc2ccc3ccccc3c2)cc1	SIAE primary 18 | SIAE inh conf inactive
CCC(=O)N1CCC(C)(C(=O)Nc2ccc(OC)c(OC)c2)C1 (configuration not stated)	SIAE primary 18 (no result: ARNT-TACC3 inh, HTRA1 inh) | SIAE inh conf inactive
O=Nc1c(O)[nH]c2ccc(F)cc12	SIAE primary 23 (no result: ARNT-TACC3 inh) | SIAE inh conf 22
COc1ccc(C(=O)O)nc1C	SIAE primary 21 | SIAE inh conf inactive
COc1ccc(/C(C)=N/N=C2/NC(=O)CC(C(=O)O)S2)cc1 (configuration not stated)	SIAE primary 22 | SIAE inh conf inactive
C[C@H](CO)N1C[C@H](C)[C@H](CN(C)CC2CCCCC2)Oc2ccc(NC(=O)Nc3cccc4ccccc34)cc2CC1=O	none (no result: mABHD4 FP, TCR-CD3 inh, HTRA1 inh, SIAE primary)
O=C(CNc1ccc2ccccc2c1)N/N=C/c1ccc(OC(=O)/C=C/c2ccco2)cc1	SIAE primary 22 | SIAE inh conf inactive
Cc1cccc(-n2ccc(=O)c(C(=O)Nc3ccc(S(=O)(=O)Nc4nccs4)cc3)n2)c1	none
CO[C@H]1CN(C)C(=O)c2cc(NC(C)=O)ccc2OC[C@H](C)N(Cc2ccccc2F)C[C@@H]1C	none (no result: mABHD4 FP, TCR-CD3 inh, HTRA1 inh, SIAE primary)
COc1ccccc1CCNC(=O)c1c(N)[nH]c(C(=O)c2ccccc2)c1-c1ccc(Br)cc1	SIAE primary 18 (no result: ARNT-TACC3 inh, HTRA1 inh) | SIAE inh conf inactive
CN(C)S(=O)(=O)c1ccc(-c2csc(N/N=C/c3ccc(O)cc3)n2)cc1	SIAE primary 20 | SIAE inh conf 24
C[C@H]1CN([C@@H](C)CO)C(=O)Cc2cc(NC(=O)CCC(F)(F)F)ccc2O[C@H]1CN(C)CC1CCCCC1	none (no result: mABHD4 FP, TCR-CD3 inh, HTRA1 inh, SIAE primary)
Cc1noc(C)c1S(=O)(=O)Nc1ccc2c(c1)C(=O)N([C@H](C)CO)C[C@@H](C)[C@@H](CN(C)C(=O)Nc1ccc(F)cc1)OCCCC[C@@H](C)O2	none (no result: mABHD4 FP, TCR-CD3 inh, HTRA1 inh, SIAE primary)
Nc1ncnc2c1ncn2[C@@H]1O[C@H](C(=O)NCCc2ccc(F)cc2)[C@@H](O)[C@H]1O	SIAE primary 23 (no result: ARNT-TACC3 inh, HTRA1 inh) | SIAE inh conf 22
CC(=O)N1CCN(c2ccc(NCc3ccc4c(c3)OCO4)cc2)CC1	SIAE primary 20 | SIAE inh conf inactive
c1ccc(OCc2ccc(CCCN3CCOCC3)cc2)cc1	SIAE primary 18 | SIAE inh conf inactive
CCC1CCC(N2CCN(c3ccc(F)cc3)CC2)CC1 (configuration not stated)	SIAE primary 17 | SIAE inh conf inactive
C[C@H](CO)N1C[C@H](C)[C@@H](CN(C)Cc2ccncc2)Oc2ncc(C#CCN(C)C)cc2C1=O	none (no result: mABHD4 FP, TCR-CD3 inh, HTRA1 inh, SIAE primary)
COCCN(C(=O)COC(=O)/C=C/c1cccs1)c1c(N)n(Cc2ccccc2)c(=O)[nH]c1=O	SIAE primary 21 | SIAE inh conf inactive
CCCc1nnc(SCc2ccc(OC)cc2)n1N	SIAE primary 18 | SIAE inh conf inactive
O=C1C=CC(=O)N1c1ccc2ccccc2c1	none
O=C(N/N=C/c1cccc(O)c1)c1cc(-c2ccccc2)nc2ccccc12	none
O=C(C[C@@H]1CC[C@H]2[C@@H](COC[C@H](O)CN2C(=O)Nc2cc(Cl)cc(Cl)c2)O1)NCC1CC1	none (no result: mABHD4 FP, TCR-CD3 inh, HTRA1 inh, SIAE primary)
COc1ccc2c3c([nH]c2c1)C1=NCC[C@]12c1ccccc1N=CN2CC3	none (no result: ARNT-TACC3 inh, TCR-CD3 inh, HTRA1 inh)
CCOC(=O)/C=C(\C)Sc1cc(=O)oc2ccccc12	none
